Active and inactive are the calls of the source. No cut-off for these calls is given here.
Tests used:
[1] = Cytotoxicity against HMEC1 assessed as cell viability at 1 uM after 24 hrs by MTT assay in absence of oxidized LDL; parameters: species or system HMEC-1; details: human, HMEC1 cells; read-out: Activity
[2] = Cytoprotective activity in HMEC1 assessed as inhibition of oxidized LDL induced toxicity measured as residual viability at 10 uM after 24 hrs by MTT assay (reference value: 20 +/- 5 %); format: functional, Homo sapiens, HMEC-1
[3] = Antioxidant activity assessed as inhibition of DPPH free radical scavenging activity after 60 mins by UV-Visible spectrophotometry; format: physicochemical
Summary of the method: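 Reduction of ethanolic DPPH radical read by absorbance at 517 nm at 0 and after 60 min at room temperature. I% = 100×(A0−A60)/A0. IC50 is the concentration giving 50% radical inhibition. Run in triplicate, mean ± SEM; Trolox reference.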

[4] = Cytotoxicity against HMEC1 assessed as cell viability at 10 uM after 24 hrs by MTT assay in absence of oxidized LDL; parameters: species or system HMEC-1; details: human, HMEC1 cells; read-out: Activity
[5] = Antioxidant activity in HMEC1 assessed as inhibition of cell induced LDL oxidation by measuring TBARS level at 10 uM relative to control; format: functional, Homo sapiens, HMEC-1; parameters: scale not given: the % may be the effect or the level left
Summary of the method: (§1)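 HMEC-1 (passage 30-36) in serum-free RPMI 1640 with native human LDL (100 µg apoB/mL). Agent added with the LDL in DMSO (0.1% final), 14 h at 37 °C. TBARS measured in the medium and expressed as % of LDL-plus-vehicle control; Trolox reference. Mean ± SEM of 4 experiments.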

[6] = Antioxidant activity in HMEC1 assessed as inhibition of cell induced LDL oxidation by measuring TBARS level at 1 uM relative to control; format: functional, Homo sapiens, HMEC-1; parameters: scale not given: the % may be the effect or the level left; summary of the method: as §1
[7] = Cytoprotective activity in HMEC1 assessed as inhibition of oxidized LDL induced toxicity measured as residual viability at 1 uM after 24 hrs by MTT assay (reference value: 20 +/- 5 %); format: functional, Homo sapiens, HMEC-1
[8] = test system: HMEC-1; test: Antiangiogenic activity in HMEC1 assessed as inhibition of oxidized LDL induced tube formation at 10 uM after 18 hrs by calcein staining based fluorescence microscopy; format: functional; details: Homo sapiens
Summary of the method: (§2)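 HMEC-1 (passage 30-36, serum-starved 24 h) seeded at 30,000 cells/well on Matrigel. Grown 18 h at 37 °C in MCDB-131 with UV-C mildly oxidized LDL (20 µg/mL) ± agent (10 µM). Controls were 0.1% FBS (negative) and 2.5% FBS (positive). Calcein stain (1 µM, 30 min), then fluorescence microscopy. Linked cells counted as % of total cells; mean ± SEM, 4 experiments.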

[9] = test system: HMEC-1; test: Inhibition of oxidized LDL induced intracellular ROS formation in HMEC1 at 10 uM preincubated for 30 to 40 mins followed by H2DCFDA-AM addition by fluorescence analysis; format: functional, cell-based; details: Homo sapiens
Summary of the method: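 HMEC-1 given oxLDL (20 µg/mL) ± agent (10 µM) for 40 min. H2DCFDA-AM (5 µM final) added 30 min before the end, then cells washed three times with PBS. Homogenate fluorescence read at ex 495/em 520 nm as a ratio to unstimulated control. Mean ± SEM, 4 experiments.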

[10] = Antiangiogenic activity in HMEC1 assessed as inhibition of oxidized LDL induced tube formation measured as residual tube at 10 uM after 18 hrs by calcein staining based fluorescence microscopy; format: functional, Homo sapiens, HMEC-1; summary of the method: as §2
[11] = Antioxidant activity assessed as inhibition of DPPH free radical scavenging activity by EPR spectrophotometry; format: physicochemical
Summary of the method: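 DPPH radical scavenging measured by EPR spectroscopy instead of absorbance at 517 nm, used where staining prevented the absorbance reading; value given as IC50 for 50% DPPH radical inhibition.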

IC50 [3] [µM]	IC50 [11] [µM]	SMILES	viability at 24 h, 1 µM [1] [%]	Activity [2] [%]	viability at 24 h, 10 µM [4] [%]	Activity [5] [%]	Activity [6] [%]	Activity [7] [%]	antiangiogenic activity (active/not active) [8]	ROS inhibition (active/not active) [9]	Activity [10] [%]
289		COc1cc(C=O)cc(Oc2cc(C=O)cc(OC)c2O)c1O	89	35	85	87	95	32			
382		COc1cc(C=O)cc(-c2cc(C=O)cc(OC)c2O)c1O	100	21	99	88	103	19			
		COc1cc(/C=N/N=c2\[nH]ncc3ccccc23)cc(-c2cc(/C=N/N=c3/[nH]ncc4ccccc34)cc(OC)c2O)c1O.Cl.Cl		99		8	56	52			
9.7		COc1cc(/C=N/Nc2nncc3ccccc23)cc(-c2cc(/C=N/Nc3nncc4ccccc34)cc(OC)c2O)c1O	109		98				Active	Active	
20.1	17.7	Cc1c(C)c2c(c(C)c1O)CCC(C)(C(=O)O)O2 (configuration not stated) [TROLOX]	98	68	95	10	57	45	Active	Active	20
23.6		COc1cc(/C=N/NC(=O)OCc2ccccc2)cc(Oc2cc(/C=N/NC(=O)OCc3ccccc3)cc(OC)c2O)c1O	102	69	94	6	28	51	inactive	inactive	
8.6		COc1cc(/C=N/Nc2nc3ccccc3s2)cc(Oc2cc(/C=N/Nc3nc4ccccc4s3)cc(OC)c2O)c1O	93	69	80	12	93	51	Active	Active	
11.5		COc1cc(/C=N/N=c2/[nH]ncc3ccccc23)cc(Oc2cc(/C=N/N=c3/[nH]ncc4ccccc34)cc(OC)c2O)c1O.Cl.Cl	95	72	90	10	37	56		Active	<5
27.7		COc1cc(/C=N/Nc2nc3ccccc3s2)cc(-c2cc(/C=N/Nc3nc4ccccc4s3)cc(OC)c2O)c1O	90	91	78	7	19	58	Active	Active	
19.8		COc1cc(/C=N/NC(=O)c2cc(C)n[nH]2)cc(Oc2cc(/C=N/NC(=O)c3cc(C)n[nH]3)cc(OC)c2O)c1O	95	65	100	91	97	41			
21.5		COc1cc(/C=N/NC(=O)c2ccncc2)cc(Oc2cc(/C=N/NC(=O)c3ccncc3)cc(OC)c2O)c1O	95	66	92	88	100	42			
38.8		COc1cc(/C=N/NC(=O)c2ccncc2)cc(-c2cc(/C=N/NC(=O)c3ccncc3)cc(OC)c2O)c1O	100	19	88	92	112	18			
59.7		COc1cc(/C=N/NC(=O)OCc2ccccc2)cc(-c2cc(/C=N/NC(=O)OCc3ccccc3)cc(OC)c2O)c1O	91	90	85	5	18	52	Active	Active	
29.1		COc1cc(/C=N/NC(=O)c2cc(C)n[nH]2)cc(-c2cc(/C=N/NC(=O)c3cc(C)n[nH]3)cc(OC)c2O)c1O	107	40	105	71	99	14			

From ChEMBL document CHEMBL3813648, “Synthesis and evaluation of antioxidant phenolic diaryl hydrazones as potent antiangiogenic agents in atherosclerosis” (Bioorg Med Chem, 2016)
